# Experiments:
# Staphylococcus aureus = test: Antibacterial activity against Staphylococcus aureus; format: functional
# CEM-SS = test: Cytotoxicity against human CEM-SS cells upto 40 uM after 3 days; format: cell-based; details: 72 h
# Procedure, shortened: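 CEM-SS T lymphocytes were incubated with compound for 3 days and then treated with XTT. The signal was read […] at 450 nm/650 nm, and CC50 was determined from the readings.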
# [1] = Inhibition of Escherichia coli DNA-dependent RNA polymerase by nucleotide coupled NADPH/pyrophosphate release assay
# Procedure, shortened: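 In the pyrophosphate-release coupled assay, NADPH was monitored by fluorescence (emission ~440 nm) instead of absorbance at 340 nm. Some compounds were also tested by incorporation of radiolabeled nucleotide into RNA.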
# Escherichia coli [2] = test: Antibacterial activity against Escherichia coli Tol C mutant; format: functional
# Procedure, shortened: (§1)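 MIC determined by growth inhibition testing; the same test was also run against S. aureus.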
# Escherichia coli [3] = test: Antibacterial activity against Escherichia coli; format: functional; procedure, shortened: as §1
# Escherichia coli [4] = test: Inhibition of Escherichia coli DNA-dependent RNA polymerase at 10 uM by nucleotide coupled NADPH/pyrophosphate release assay
SMILES,MIC (Staphylococcus aureus),Activity (CEM-SS),IC50 [1],MIC (Escherichia coli [2]),MIC (Escherichia coli [3]),inhibition (Escherichia coli [4])
CCCC/C(C)=C/C=C(\C)C(=O)c1c(O)cc(CCC/C=C/NC(=O)OC)oc1=O [DESMETHYL MYXOPYRONIN B],4 µg/mL,Non-toxic,0.34 µM,1 µg/mL,> 64 µg/mL,
CCCCCC(=O)c1c(O)cc(CCC/C=C/NC(=O)OC)oc1=O,> 64 µg/mL,Non-toxic,,,> 64 µg/mL,< 20%
CCCC/C(C)=C/C=C(\C)C(=O)c1c(O)cc(CCC/C=C/NC(=O)OC)n(C)c1=O,> 64 µg/mL,Non-toxic,15 µM,,> 64 µg/mL,
CCCCCCCCC(=O)c1c(O)cc(CCC/C=C/NC(=O)OC)oc1=O,> 64 µg/mL,Non-toxic,,,> 64 µg/mL,< 20%
COC(=O)N/C=C/CCC(C)c1cc(O)c(C(=O)NC/C=C(\C)CCC=C(C)C)c(=O)o1 (stereo not drawn),> 64 µg/mL,Non-toxic,,16 µg/mL,> 64 µg/mL,< 20%
COC(=O)N/C=C/CCCc1cc(O)c(C(=O)/C=C/c2ccc3[nH]ccc3c2)c(=O)o1,> 64 µg/mL,Non-toxic,,,> 64 µg/mL,< 20%
CCCC/C(C)=C/C=C(\C)C(=O)c1c(O)cc(C(C)CC/C=C/NC(=O)OC)n(C)c1=O (stereo not drawn),> 64 µg/mL,Non-toxic,20.5 µM,,> 64 µg/mL,
COC(=O)N/C=C/CCCc1cc(O)c(C(=O)/C(C)=C\c2ccco2)c(=O)o1,> 64 µg/mL,Non-toxic,,,> 64 µg/mL,< 20%
CCCC/C(C)=C/C=C(\C)C(=O)c1ccc(C(C)CC/C=C/NC(=O)OC)cc1O (stereo not drawn),> 64 µg/mL,Non-toxic,,,> 64 µg/mL,38%
CCCC/C(C)=C/C=C(\C)C(=O)c1c(O)cc([C@H](C)CC/C=C/NC(=O)OC)oc1=O [MYXOPYRONIN B],1 µg/mL,Non-toxic,0.92 µM,2 µg/mL,> 64 µg/mL,
